DNMT1 inh: inhibitors of human DNMT1; P26358; DNMT1 molecular beacon, Hinp1I cleavage, fluorescence; inhibition (reported as % activation of signal), % at 10 µM; 360,000 tested, 0.83% active; AID 588458; in the data active = inhibition above about 50%
SUMO1 PPI mod: alters human SUMO1 binding to SIM partners; SUMO1 binding to a labelled peptide, TR-FRET, 1 h; inhibition, % at 20 µM; 360,000 tested, 0.33% active; in the data active = inhibition above about 37%
Target sequence (P63165 whole entry, looked up): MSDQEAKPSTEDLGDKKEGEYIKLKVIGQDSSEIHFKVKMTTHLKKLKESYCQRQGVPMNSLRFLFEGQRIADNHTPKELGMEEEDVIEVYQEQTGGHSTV
STEP inh: blocks human striatal-enriched tyrosine phosphatase; P54829; recombinant STEP, OMFP fluorogenic substrate, fluorescence; inhibition, % at 20 µM; 360,000 tested, 0.25% active;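 active = inhibition at 20 µM, scaled per plate between control wells, above about 37%, limit read from the data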;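 note: 0% = DMSO with enzyme and substrate and 100% = substrate only without enzyme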
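Test system: STEP tyrosine phosphatase / Reagent: OMFP at 25 µM / Doses: 20 µM, 1% DMSO / Read-out: percent inhibition scaled to no-enzyme and uninhibited-enzyme controls, plate-pattern corrected / Detection: FITC-channel fluorescence of OMFP product / Medium: Bis-Tris buffer pH 6.0, 2.5 mM DTT, 0.005% Tween 20 / Schedule: 20 min at room temperature, dark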
Rpn11 block: blocks the human proteasome subunit Rpn11; human 26S proteasome, Ub4-pepOG fluorescence polarization; 20S core pre-blocked with epoxomicin; inhibition, % at 20 µM; 360,000 tested, 0.59% active; AID 588493;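 active = inhibition at 20 µM, scaled to each plate's controls, above about 33%, limit read from the data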
Scp-1 inhibitor: Scp-1 (human) phosphatase inhibition; Recombinant Scp1, phosphopeptide, malachite green phosphate absorbance; inhibition, % at 20 µM; 340,000 tested, 0.88% active;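 active = inhibition above about 50% at 20 µM, limit read from the data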;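 note: plate controls were DMSO wells with enzyme for no effect and wells lacking enzyme for full effect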
Target sequence (Q9GZU7 76-261 limits assumed): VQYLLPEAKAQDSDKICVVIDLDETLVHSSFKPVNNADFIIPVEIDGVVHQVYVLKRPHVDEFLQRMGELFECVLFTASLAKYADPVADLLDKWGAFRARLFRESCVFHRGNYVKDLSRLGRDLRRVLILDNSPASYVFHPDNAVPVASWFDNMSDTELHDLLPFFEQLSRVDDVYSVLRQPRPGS
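Material: truncated SCP-1 phosphatase (76-261aa) / Buffer or medium: 50 mM Tris acetate pH 5.5, 0.005% Tween-20, 10 mM MgCl2 / Compound dosing: one concentration, 20 µM, with 1.0% DMSO / Incubation: 45 min room-temperature reaction, 5 min colour, 30 min stabiliser / Detection: colorimetric free-phosphate detection, absorbance 630 nm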
LMPTP block: blocks human LMPTP phosphatase. P24666. recombinant LMPTP-A, OMFP fluorogenic substrate, fluorescence intensity. inhibition, % at 20 µM. 360,000 tested, 0.22% active;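 active = compounds that cut the enzyme signal by at least half of the control window in the single-dose screen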;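 note: plate controls were DMSO wells with enzyme plus substrate for no effect and substrate without enzyme for full effect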
Target sequence (P24666 whole entry, looked up): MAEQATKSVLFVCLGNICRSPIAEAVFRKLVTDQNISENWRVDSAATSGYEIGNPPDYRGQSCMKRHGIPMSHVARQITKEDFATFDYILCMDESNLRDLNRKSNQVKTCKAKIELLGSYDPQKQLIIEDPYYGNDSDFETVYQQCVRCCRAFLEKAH
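Buffer or medium: Bis-Tris pH 6.0, DTT, detergent; Assay system: LMPTP-A enzyme; Quantity: 0.625 nM enzyme; Detection: endpoint fluorescence intensity; Times: 50 min dark incubation at room temperature; Controls: substrate-only low control, DMSO enzyme-plus-substrate high control; Doses: single 20 µM dose; Read-out: percent inhibition versus substrate-only and uninhibited controls; Reagent: 400 µM OMFP.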
Active calls of the source: *. Sampled rows, rich in hits. Any-hit rate of the full collection: about 2.3%.

What do the screens show for `Cc1nc(SCC(=O)CC(=O)OC(C)C)c(C#N)c(C)c1C`?
DNMT1 inh: -0.4; SUMO1 PPI mod: -6.8; STEP inh: -4.8; Rpn11 block: 0.1; Scp-1 inhibitor: -8.0; LMPTP block: 1.0

How did CCc1ccc(C2=NN(C(C)=O)C(c3ccco3)C2)cc1 (stereo unspecified) do in these assays?
DNMT1 inh: -1.3; SUMO1 PPI mod: -0.1; STEP inh: -1.8; Rpn11 block: -0.2; Scp-1 inhibitor: 69.4*; LMPTP block: 0.5

How did COCCNC(=O)c1ccc(C2SCC(=O)N2Cc2ccco2)cc1 (stereo unspecified) do in these assays?
DNMT1 inh: -0.6; SUMO1 PPI mod: 0.1; STEP inh: -0.6; Rpn11 block: -2.2; Scp-1 inhibitor: -6.6; LMPTP block: -1.7

What do the screens show for `O=C(CNC(=O)c1sc2ccccc2c1Cl)NC1CC1`?
DNMT1 inh: 0.4; SUMO1 PPI mod: -8.0; STEP inh: 0.6; Rpn11 block: -5.1; Scp-1 inhibitor: 4.7; LMPTP block: -1.8

Results for CCC(=O)N1N=C(c2ccc(Cl)cc2)CC1c1ccco1 (stereo unspecified) ?
DNMT1 inh: -0.9; SUMO1 PPI mod: -3.4; STEP inh: 4.4; Rpn11 block: 0.3; Scp-1 inhibitor: -9.5; LMPTP block: -0.5

How did O=C(O)c1cc(Cl)c2c(c1)[C@@H]1C=CC[C@@H]1[C@H](c1ccc(S(=O)(=O)N3CCOCC3)cc1)N2 do in these assays?
DNMT1 inh: 12.9; SUMO1 PPI mod: 41.8*; STEP inh: 1.1; Rpn11 block: -0.6; Scp-1 inhibitor: 11.6; LMPTP block: 0.4

How did O=C(c1cnn(-c2ccccc2)c1)c1cc(F)ccc1O do in these assays?
DNMT1 inh: 0.8; SUMO1 PPI mod: -15.5; STEP inh: 1.0; Rpn11 block: -7.9; Scp-1 inhibitor: -15.6; LMPTP block: -0.8

What do the screens show for `C#CCN(Cc1ccccc1)S(=O)(=O)C=C`?
Scp-1 inhibitor: -5.8

What do the screens show for `CCOc1cc(/C=C2/C(=O)N(c3ccccc3)N=C2C)ccc1OC(=O)c1ccco1`?
DNMT1 inh: -2.7; SUMO1 PPI mod: 7.1; STEP inh: 18.5; Rpn11 block: 5.5; Scp-1 inhibitor: 0.4; LMPTP block: 8.9

How did N#C/C(=C\c1ccccc1C(=O)O)c1nc2ccccc2[nH]1 do in these assays?
DNMT1 inh: -1.7; SUMO1 PPI mod: -10.0; STEP inh: -1.9; Rpn11 block: 4.0; Scp-1 inhibitor: -12.3; LMPTP block: 0.7

Results for CC(C)NC(=S)NCc1cccs1 ?
DNMT1 inh: 0.4; SUMO1 PPI mod: -1.8; STEP inh: -0.5; Rpn11 block: 1.1; Scp-1 inhibitor: 7.4; LMPTP block: -1.0

What do the screens show for `CCOC(=O)C1(C#N)Cc2ccccc2C1`?
DNMT1 inh: -2.9; SUMO1 PPI mod: 0.0; STEP inh: 1.3; Rpn11 block: 0.4; Scp-1 inhibitor: 0.0; LMPTP block: -1.9

How did CCS(=O)(=O)c1ccc(N=Nc2ccc(O)c3ncccc23)c(OC)c1 do in these assays?
DNMT1 inh: -7.9; SUMO1 PPI mod: -35.4; STEP inh: 5.5; Rpn11 block: 49.8*; Scp-1 inhibitor: -13.2; LMPTP block: 11.8

How did CN(Cc1ccccc1)C1=CC(=[N+]2CCCCC2)CC(C)(C)C1 do in these assays?
DNMT1 inh: 1.8; SUMO1 PPI mod: -2.0; STEP inh: 0.2; Rpn11 block: -11.2; Scp-1 inhibitor: 104.0*; LMPTP block: 2.1

Results for Nc1nc(-c2ccc(Oc3ccccc3)cc2)c(CC(=O)O)s1 ?
DNMT1 inh: -12.9; SUMO1 PPI mod: -21.6; STEP inh: 0.1; Scp-1 inhibitor: -3.7; LMPTP block: 0.9

What do the screens show for `Cc1c(O)cnc2nn(-c3ccccc3)c(=N)n12`?
DNMT1 inh: 0.9; SUMO1 PPI mod: -0.1; STEP inh: 0.8; Rpn11 block: 0.2; LMPTP block: 0.0

How did O=C1CC(c2ccco2)Cc2nc(Nc3nc(-c4ccccc4)c4ccccc4n3)ncc21 (stereo unspecified) do in these assays?
DNMT1 inh: 47.9; SUMO1 PPI mod: 5.3; STEP inh: 2.3; Rpn11 block: 4.4; Scp-1 inhibitor: 25.3; LMPTP block: 61.3*

Results for CCCN(C(=O)Cc1ccc(S(=O)(=O)N2CCOCC2)s1)c1c(N)n(Cc2ccccc2)c(=O)[nH]c1=O ?
DNMT1 inh: -5.5; SUMO1 PPI mod: -5.7; STEP inh: -4.8; Rpn11 block: 19.1; Scp-1 inhibitor: -2.4; LMPTP block: -0.3

Results for C/C(=N\NC(=O)c1cc(O)ccc1O)c1cccc(NC(=O)c2ccc(Cl)cc2)c1 ?
DNMT1 inh: -13.3; SUMO1 PPI mod: 43.8*; STEP inh: 12.4; Rpn11 block: 1.6; Scp-1 inhibitor: 48.8; LMPTP block: 44.0

How did COc1ccc2nc3cc(Cl)ccc3c(Nc3cc(CN4CCCC4)c(O)c(CN4CCCC4)c3)c2n1 do in these assays?
DNMT1 inh: 64.6*; SUMO1 PPI mod: -60.0; STEP inh: 14.3; Rpn11 block: -1.3; LMPTP block: 50.1*

What do the screens show for `O=c1c2c(-c3ccccc3)csc2nc2c3ccccc3c(NCCN3CCOCC3)nn12`?
DNMT1 inh: -2.9; SUMO1 PPI mod: 64.2*; STEP inh: 8.8; Rpn11 block: -0.9; Scp-1 inhibitor: 5.4; LMPTP block: 8.7

How did COc1cc(/C=C2/C(=O)NN(c3cccc(Cl)c3)C2=O)cc(OC)c1O do in these assays?
DNMT1 inh: -2.9; SUMO1 PPI mod: -24.9; STEP inh: 3.7; Scp-1 inhibitor: 13.0; LMPTP block: 1.0

What do the screens show for `CC1CCCCN1CCNC(=O)C1CC(=O)N(c2ccc(F)c(Cl)c2)C1` (stereo unspecified)?
DNMT1 inh: 0.9; SUMO1 PPI mod: -1.4; STEP inh: 3.2; Rpn11 block: -0.8; Scp-1 inhibitor: -3.3; LMPTP block: -3.0

How did Cc1ccc(NC(=O)c2ccc(OC(=O)CCN3C(=O)c4ccccc4C3=O)cc2)cc1 do in these assays?
DNMT1 inh: 50.2*; SUMO1 PPI mod: 21.1; STEP inh: 9.5; Rpn11 block: 1.9; Scp-1 inhibitor: 0.4; LMPTP block: -0.1

How did O=C(NN1C(=O)CSC1=S)c1cccnc1 do in these assays?
DNMT1 inh: -2.9; SUMO1 PPI mod: 59.7*; STEP inh: 4.4; Scp-1 inhibitor: -3.8; LMPTP block: 0.2

What do the screens show for `COc1cccc(CNc2nc(NC(C)C)nc3ccsc23)c1OC`?
DNMT1 inh: -1.4; SUMO1 PPI mod: -1.8; STEP inh: 0.1; Rpn11 block: 0.8; LMPTP block: 46.5

How did NC(CSC(c1ccccc1)(c1ccccc1)c1ccccc1)C(=O)O (stereo unspecified) do in these assays?
DNMT1 inh: 52.2*; SUMO1 PPI mod: 0.6; STEP inh: 5.7; Rpn11 block: 6.8; Scp-1 inhibitor: 2.2; LMPTP block: 0.9

Screens (PubChem BioAssay)
